From ChEMBL document CHEMBL1138202, “Tricyclic pyrazoles. 4. Synthesis and biological evaluation of analogues of the robust and selective CB2 cannabinoid ligand 1-(2',4'-dichlorophenyl)-6-methyl-N-piperidin-1-yl-1,4-dihydroindeno[1,2-c]pyrazole-3-carboxamide” (J Med Chem, 2006)

What was measured:
[1] = target: Cannabinoid receptor 1 (Mus musculus, UniProt P47746); assay: Displacement of [3H]CP-55940 from CD1 mouse brain CB1 receptor; format: tissue-based
In short: (§1)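 Male CD-1 mouse brain (minus cerebellum) for CB1 or spleen for CB2, homogenised in ice-cold TME (50 mM Tris-HCl, 1 mM EDTA, 3.0 mM MgCl2, pH 7.4) and centrifuged to membranes. GF/C filtration, scintillation counting. Triplicate, five independent experiments; sigmoid fit IC50 converted to Ki.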

[2] = target: Cannabinoid receptor 2 (Mus musculus, UniProt P47936); assay: Displacement of [3H]CP-55940 from CD1 mouse spleen CB2 receptor; format: tissue-based; in short: as §1
Sequence of Cannabinoid receptor 2 (P47936 whole entry): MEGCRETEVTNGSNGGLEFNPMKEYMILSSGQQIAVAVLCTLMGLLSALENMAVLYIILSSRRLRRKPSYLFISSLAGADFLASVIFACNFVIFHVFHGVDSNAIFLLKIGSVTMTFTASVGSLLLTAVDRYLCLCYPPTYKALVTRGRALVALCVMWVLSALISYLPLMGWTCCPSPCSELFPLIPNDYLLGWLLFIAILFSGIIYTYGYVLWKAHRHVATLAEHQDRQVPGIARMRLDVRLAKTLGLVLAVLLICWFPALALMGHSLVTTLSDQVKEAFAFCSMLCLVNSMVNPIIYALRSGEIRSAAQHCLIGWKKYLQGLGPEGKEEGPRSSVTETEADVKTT

[3] = target: Cannabinoid receptor (Mus musculus) (UniProt P47746+P47936); assay: Selectivity for CD1 mouse CB2 receptor over CB1 receptor; format: protein assay
Sequence of Cannabinoid receptor (Mus musculus) (P47746 whole entry, looked up): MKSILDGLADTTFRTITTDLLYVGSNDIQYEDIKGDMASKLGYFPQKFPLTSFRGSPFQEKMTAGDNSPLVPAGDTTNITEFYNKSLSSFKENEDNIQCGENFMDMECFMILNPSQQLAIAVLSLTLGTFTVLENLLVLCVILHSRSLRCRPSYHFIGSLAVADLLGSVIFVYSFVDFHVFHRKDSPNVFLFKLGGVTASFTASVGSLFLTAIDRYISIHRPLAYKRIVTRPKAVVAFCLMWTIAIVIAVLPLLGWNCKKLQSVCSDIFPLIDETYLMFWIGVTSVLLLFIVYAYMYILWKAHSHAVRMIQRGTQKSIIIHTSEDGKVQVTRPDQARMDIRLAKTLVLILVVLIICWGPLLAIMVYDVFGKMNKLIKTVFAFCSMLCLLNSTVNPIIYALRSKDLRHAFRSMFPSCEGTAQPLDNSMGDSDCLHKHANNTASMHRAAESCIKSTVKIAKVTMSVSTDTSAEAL
Sequence of Cannabinoid receptor (Mus musculus) (P47936 whole entry, looked up): as the sequence (P47936 whole entry) above

[4] = target: Cannabinoid receptor 2 (Homo sapiens) (UniProt P34972); assay: Intrinsic activity at CB2 receptor assessed as induction of ERK1/2 phosphorylation in HL60 cells at 10 nM after 10 mins relative to control; format: functional, cell-based
Sequence of Cannabinoid receptor 2 (Homo sapiens) (P34972 whole entry): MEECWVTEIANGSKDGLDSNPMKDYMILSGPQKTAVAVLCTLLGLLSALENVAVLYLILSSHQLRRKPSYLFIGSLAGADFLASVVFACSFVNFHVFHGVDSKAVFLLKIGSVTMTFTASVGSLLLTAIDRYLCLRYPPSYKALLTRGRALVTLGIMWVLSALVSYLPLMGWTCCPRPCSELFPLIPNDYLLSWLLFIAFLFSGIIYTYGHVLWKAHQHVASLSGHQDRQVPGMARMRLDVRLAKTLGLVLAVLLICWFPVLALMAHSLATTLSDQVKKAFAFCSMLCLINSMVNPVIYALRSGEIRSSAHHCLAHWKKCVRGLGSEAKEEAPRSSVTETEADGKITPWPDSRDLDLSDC
In short: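 HL-60 cells in RPMI 1640 with 10% heat-inactivated FBS, 37 °C, 5% CO2, used at 80% confluency. Compounds in medium with 1% DMSO added to the cell suspension for 10 min. Lysates western blotted with anti-phospho-MAPK 1/2 and read by chemiluminescence. Phospho-ERK 1/2 given as mean percentage of vehicle from five separate experiments.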

Sequence of Cannabinoid receptor 1 (P47746 whole entry): as the sequence (P47746 whole entry, looked up) above

Structure (SMILES) | Ki [1] [nM] | Ki [2] [nM] | Ratio Ki [3] | Activity ([4]; HL-60) [%] | Activity ([4]; HL-60, filed as agonist)
Cc1ccc2c(c1)Cc1c(C(=O)Nc3ccc(C(F)(F)F)cc3)nn(-c3ccc(Cl)cc3Cl)c1-2 | > 10000 | > 5000 | – | – | –
O=C(NN1CCCCC1)c1nn(-c2ccc(Cl)cc2Cl)c2c1Cc1cc(Cl)ccc1-2 | – | – | 6030 | 65 | Agonist
CCCCCCC(C)(C)c1ccc(C2CC(O)CC[C@H]2CCCO)c(O)c1 (single isomer, unassigned) [CP-55940] | 1.5 | 1.11 | – | – | –
Cc1ccc(Cn2nc(C(=O)N[C@@H]3C(C)(C)[C@@H]4CC[C@@]3(C)C4)cc2-c2ccc(Cl)c(C)c2)cc1 | – | – | 250 | – | –
Cc1ccc2c(c1)Cc1c(C(=O)Nc3ccc(F)cc3)nn(-c3ccc(Cl)cc3Cl)c1-2 | > 5000 | 61 | – | – | –
COc1ccc(NNC(=O)c2nn(-c3ccc(Cl)cc3Cl)c3c2Cc2cc(C)ccc2-3)cc1 | > 5000 | 3000 | – | – | –
COc1ccc(NC(=O)c2nn(-c3ccc(Cl)cc3Cl)c3c2Cc2cc(C)ccc2-3)cc1 | > 10000 | 114 | – | – | –
Cc1ccc2c(c1)Cc1c(C(=O)Nc3ccc(Cl)cc3Cl)nn(-c3ccc(Cl)cc3Cl)c1-2 | 2630 | > 5000 | – | – | –
Cc1cc2c(cc1Cl)Cc1c(C(=O)NN3CCCCC3)nn(-c3ccc(Cl)cc3Cl)c1-2 | – | – | 14 | – | –
Cc1ccc(NC(=O)c2nn(-c3ccc(Cl)cc3Cl)c3c2Cc2cc(C)ccc2-3)cc1 | > 5000 | 74 | – | – | –
Cc1ccc2c(c1)Cc1c(C(=O)NNc3ccc(Cl)cc3)nn(-c3ccc(Cl)cc3Cl)c1-2 | > 10000 | > 5000 | – | – | –
Cc1cc2c(cc1Cl)-c1c(c(C(=O)NC3CCCCC3)nn1-c1ccc(Cl)cc1Cl)C2 | – | – | 33 | – | –
Cc1ccc2c(c1)Cc1c(C(=O)Nc3ccc(Cl)cc3)nn(-c3ccc(Cl)cc3Cl)c1-2 | > 10000 | 177 | – | – | –
Cc1cc2c(cc1Cl)-c1c(c(C(=O)NN3CCCCC3)nn1-c1ccc(Cl)cc1Cl)C2 | – | 200 | 4.6 | – | –
Cc1ccc2c(c1)Cc1c(C(=O)NC3CCCCC3)nn(-c3ccc(Cl)cc3Cl)c1-2 | 900 | 7.6 | 118 | 61.3 | Agonist
Cc1ccc2c(c1)Cc1c(C(=O)Nc3ccccc3)nn(-c3ccc(Cl)cc3Cl)c1-2 | 2410 | 32.8 | 73 | 125 | Agonist
Cc1ccc2c(c1)Cc1c(C(=O)Nc3ccc(Cl)c(Cl)c3)nn(-c3ccc(Cl)cc3Cl)c1-2 | > 10000 | > 10000 | – | – | –
Cc1ccc2c(c1)Cc1c(C(=O)NNc3ccccc3)nn(-c3ccc(Cl)cc3Cl)c1-2 | 2280 | 63 | 36 | – | –
Cc1ccc2c(c1)Cc1c(C(=O)NN3CCCCC3)nn(-c3ccc(Cl)cc3Cl)c1-2 | 363 | 0.037 | 9810 | 83 | Agonist
Cc1ccc2c(c1)Cc1c(C(=O)NNc3ccc([N+](=O)[O-])cc3)nn(-c3ccc(Cl)cc3Cl)c1-2 | 4500 | 2120 | 2 | – | –
